Consider 17 compounds from ChEMBL document CHEMBL1138931, “Synthesis and antimalarial efficacy of aza-fused rhodacyanines in vitro and in the P. berghei mouse model” (J Med Chem, 2006).

The EC50 is the concentration giving half of the maximal effect.

The test system of one test is Plasmodium falciparum. In words: Antimalarial activity against chloroquine-resistant Plasmodium falciparum K1. The class given is functional, organism-based. Summed up: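 P. falciparum K1 (chloroquine-resistant) tested in vitro by the Desjardins method; activity given as EC50.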
Test [1] concerns Plasmodium berghei. Kind of test: Suppression of Plasmodium berghei NK65 infected ICR mice (Mus musculus) at 10 mg/kg/day intraperitoneal dose over 4 days. The class given is functional. Summed up: (§1)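 Peters' 4-day suppressive test: ICR mice (five per group) infected with drug-sensitive P. berghei NK65, dosed daily for 4 days intraperitoneally or per os. Percent suppression = reduction of parasitemia in treated versus untreated infected control mice. Mice were observed after treatment to record mean survival days.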

Test [2] relates to Mus musculus. Kind of test: Activity in ICR mice (Mus musculus) infected with Plasmodium berghei NK65 after 4 days at 10 mg/kg/day, intraperitoneally assessed as mean survival days. The class given is functional. The following applies: route intraperitoneal. Summed up: (§2)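 Peters' 4-day suppressive test; P. berghei NK65 (drug-sensitive) in groups of five ICR mice; compound given daily for 4 days, ip or po at the stated mg kg-1 day-1. Mice followed after treatment ends; mean survival days recorded against untreated infected controls.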

The test system of test [3] is Mus musculus. Kind of test: Activity in ICR mice (Mus musculus) infected with Plasmodium berghei NK65 after 4 days at 25 mg/kg/day, intraperitoneally assessed as mean survival days. The class given is functional. The note with it: route intraperitoneal. In outline: as §2
Test [4] has as its system L6. Kind of test: Cytotoxicity against rat L6 cell line. The class given is functional, cell-based. Summed up:
(§3)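 Rat skeletal myoblast L-6 line used for cytotoxicity; EC50 determined. Antiplasmodial EC50 was measured against chloroquine-resistant P. falciparum strain K1 in vitro by the Desjardins method. Selectivity index = EC50(L-6)/EC50(P. falciparum K1).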

Test [5] relates to L6. In words: Selectivity index, EC50 for L6 cells/EC50 for Plasmodium falciparum K1. The class given is functional. Summed up: as §3
Test [6] has as its system Plasmodium berghei. Kind of test: Suppression of Plasmodium berghei NK65 infected ICR mice (Mus musculus) at 100 mg/kg/day peroral dose over 4 days. The class given is functional. The note with it: route oral. Summed up: as §1
Test [7] concerns Mus musculus. Kind of test: Activity in ICR mice (Mus musculus) infected with Plasmodium berghei NK65 after 4 days at 100 mg/kg/day, perorally assessed as mean survival days. The class given is functional. The note with it: route oral. In outline: as §2
In test [8] the test system is Mus musculus. In words: Activity in ICR mice (Mus musculus) infected with Plasmodium berghei NK65 after 4 days at 20 mg/kg/day, intraperitoneally assessed as mean survival days. The class given is functional. The following applies: route intraperitoneal. In outline:
as §2

For test [9], the system named is Mus musculus. In words: Activity in ICR mice (Mus musculus) infected with Plasmodium berghei NK65 after 4 days at 40 mg/kg/day, intraperitoneally assessed as mean survival days. The class given is functional. The following applies: route intraperitoneal. Summed up: as §2
For test [10], the system named is Plasmodium berghei. In words: Suppression of Plasmodium berghei NK65 infected ICR mice (Mus musculus) at 25 mg/kg/day intraperitoneal dose over 4 days. The class given is functional. Summed up: as §1
Test [11] has as its system Plasmodium berghei. Kind of test: Suppression of Plasmodium berghei NK65 infected ICR mice (Mus musculus) at 20 mg/kg/day intraperitoneal dose over 4 days. The class given is functional. In outline: as §1
Test [12] concerns Plasmodium berghei. Kind of test: Suppression of Plasmodium berghei NK65 infected ICR mice (Mus musculus) at 40 mg/kg/day intraperitoneal dose over 4 days. The class given is functional. Summed up:
as §1

`CCN(CC)CCCC(C)Nc1ccnc2cc(Cl)ccc12` (stereo not given) [CHLOROQUINE] had an EC50 in the test on Plasmodium falciparum of 150 nM. In addition, the Activity came to 90.6% in the test on Plasmodium berghei [1] and 22.7 days in the test on Mus musculus [2].
`CCn1c(=O)/c(=C2\C=CC=CN2C)s/c1=C1\S/C(=N\c2sc3cc(Cl)ccc3[n+]2C)N(C(C)C)C1=O.[Cl-]`: the Activity with Mus musculus [3] turned out to be 7.7 days.
Consider `CCN1C(=O)/C(=C2\C=Cc3ccccc3N2C)S/C1=N\c1cccc[n+]1C.[Cl-]`, for which the EC50 in the test on Plasmodium falciparum was 5.9 nM; with L6 [4], 120000 nM. The compound further gave a Selectivity index with L6 [5] of 20000.
On to `CCN1C(=O)/C(=c2/s/c(=C3/C=CC=CN3C)c(=O)n2CC)S/C1=N\c1sc2cc(Cl)ccc2[n+]1C.[Cl-]`, for which the figures for the EC50 in the test with Plasmodium falciparum and in the test on L6 [4] were 10 nM and 46000 nM, respectively. For the same compound, in the test with L6 [5], the Selectivity index was found to be 4600. Besides, the Activity in the test with Plasmodium berghei [6] was determined as 41.7%; with Mus musculus [2] it was 11.8 days; with Mus musculus [3], 25.3 days; in the test on Mus musculus [7], 6.5 days; in the test with Mus musculus [8] it was 20.3 days; in the test with Mus musculus [9] it was 7 days.
For the compound `CCN1C(=O)/C(=c2/s/c(=C3/SCCN3C)c(=O)n2CC)S/C1=N\c1sc2cc(Cl)ccc2[n+]1C.[Cl-]`, the concentration for a half-maximal effect (EC50) with Plasmodium falciparum came to 23 nM; in the test on L6 [4], 12000 nM. Moreover, the Selectivity index in the test with L6 [5] is listed as 520. Moreover, the Activity in the test with Mus musculus [3] is 16 days.
As to `CCN1C(=O)/C(=c2/s/c(=C3/C=CC=CN3C)c(=O)n2CC)S/C1=N\c1sc2ccccc2[n+]1C.[Cl-]`, the EC50 with Plasmodium falciparum worked out at 22 nM; in the test with L6 [4], 14000 nM. The Selectivity index in the test on L6 [5] is reported as 640. The Activity with Plasmodium berghei [1] was determined as 70.8%; with Plasmodium berghei [10], 96.4%; in the test on Plasmodium berghei [11], 92.4%; with Plasmodium berghei [12] it was 97.8%; with Mus musculus [2] it was 9.8 days; in the test with Mus musculus [3], 22 days. Besides, the Activity stood at 19 days in the test with Mus musculus [8] and 7.8 days in the test with Mus musculus [9].
With `CCN1C(=O)/C(=C2\Sc3ccccc3N2C)S/C1=N\c1sc2cc(Cl)ccc2[n+]1C.[Cl-]`, the Activity in the test on Mus musculus [3] is 5.5 days.
For the compound `CCN1C(=O)/C(=c2/s/c(=C3/C=Cc4ccccc4N3C)c(=O)n2CC)S/C1=N\c1sc2cc(Cl)ccc2[n+]1C.[Cl-]`, the figures for the Activity in the test on Plasmodium berghei [10] and in the test with Mus musculus [3] were 49.7% and 7 days, respectively.
Regarding `CCN1C(=O)/C(=c2/s/c(=C3/SCCN3C)c(=O)n2CC)S/C1=N\c1sc2cc(OC)ccc2[n+]1C.[Cl-]`, the Activity in the test on Plasmodium berghei [10] worked out at 95%; in the test on Mus musculus [3], 5 days.
Consider `CCN1C(=O)/C(=C2\C=Cc3ccccc3N2C)S/C1=N\c1sc2cc(Cl)ccc2[n+]1C.[Cl-]`, for which the EC50 with Plasmodium falciparum came out at 4.4 nM; in the test on L6 [4], 11000 nM. Moreover, in the test on L6 [5], the Selectivity index is on record as 2500.
With `C=CC[n+]1ccccc1/C=c1\s/c(=C2/Sc3ccccc3N2C)c(=O)n1C.Cc1ccc(S(=O)(=O)[O-])cc1`, the EC50 in the test with Plasmodium falciparum is 19 nM; in the test on L6 [4] it was 100000 nM. The compound further yielded a Selectivity index in the test on L6 [5] of 5000. The Activity in the test on Plasmodium berghei [1] turned out to be 27%.
Regarding `C=CCN1C(=O)/C(=c2/s/c(=C3/SCCN3C)c(=O)n2CC)S/C1=N\c1sc2cc(Cl)ccc2[n+]1C.[Cl-]`, the Activity came out at 73.1% with Plasmodium berghei [10] and 12.8 days in the test with Mus musculus [3].
The matching figures for `CCN1C(=O)/C(=c2/s/c(=C3/C=CC=CN3C)c(=O)n2CC)S/C1=N\c1sc2cc(F)ccc2[n+]1C.[Cl-]`: 79.5% and 10.8 days.
For `CCN1C(=O)/C(=c2/s/c(=C3/C=CC=CN3C)c(=O)n2CC)S/C1=N\c1sc2cc(OC)ccc2[n+]1C.[Cl-]`, the Activity with Plasmodium berghei [10] is 98.3%; with Mus musculus [3] it was 6.3 days.
The matching figures for `CCN1C(=O)/C(=c2/s/c(=C3/C=CC=CN3C)c(=O)n2CC)S/C1=N\c1scc(-c2ccc(Cl)cc2)[n+]1C.[Cl-]`: 95.6% and 5.3 days.
Taken in the same sequence, the figures for `CCN1C(=O)/C(=c2/s/c(=C3/C=Cc4ccccc4N3C)c(=O)n2CC)S/C1=N\c1cccc[n+]1C.[Cl-]` were 78.4% and 5.6 days.
Taken in the same sequence, the figures for `C=CCN1C(=O)/C(=c2/s/c(=C3/C=CC=CN3C)c(=O)n2CC)S/C1=N\c1sc2cc(Cl)ccc2[n+]1C.[Cl-]` were 95.7% and 18 days.
